Laboratory results from ChEMBL document CHEMBL1125212, “Dual-action cephalosporins: cephalosporin 3'-quinolone carbamates” (J Med Chem, 1991).
Converted amounts (≈) assume the structure as drawn.

What was measured:
Escherichia coli [1] = test: The compound was tested in vitro for minimum inhibitory concentration against Escherichia coli ATCC 25922; assay type: functional
Method in brief: (§1)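 Agar dilution on Mueller-Hinton agar using 2-fold serial dilutions, giving final 128 to 0.0156 μg/mL (extended to 0.000977 μg/mL where needed). Inoculum was overnight broth culture diluted 100-fold, about 3×10^4 CFU/spot, applied by replicator. MIC read after overnight incubation at 36 °C.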

Escherichia coli [2] = test: The compound was evaluated for the inhibition of [14C]- Pen G binding to Escherichia coli UB1005 penicillin-binding protein 1a 90 kDa.
Method in brief: (§2)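 Membranes from sonicated E. coli UB1005 were solubilized. Binding to penicillin-binding proteins was measured as inhibition of [14C]penicillin G binding.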

Escherichia coli [3] = test: Minimum inhibitory concentration required to inhibit the activity of Escherichia coli UB1005; assay type: functional; method in brief: as §1
Proteus mirabilis = test: The compound was tested in vitro for minimum inhibitory concentration against Proteus mirabilis 90; assay type: functional
Method in brief: (§3)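 Proteus MICs by agar dilution on Mueller-Hinton medium containing 3% agar. Serial 2-fold dilutions gave final 128 to 0.0156 μg/mL (further to 0.000977 μg/mL). Inoculum was overnight broth diluted 100-fold, about 3×10^4 CFU/spot. Plates read after overnight incubation at 36 °C.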

Escherichia coli [4] = test: Minimum inhibitory concentration required to inhibit the activity of Escherichia coli ATCC 25922; assay type: functional; method in brief: as §1
Pseudomonas aeruginosa [5] = test: The compound was tested in vitro for minimum inhibitory concentration against Pseudomonas aeruginosa 18S/H; assay type: functional; method in brief: as §1
Escherichia coli [6] = test: The compound was tested in vitro for minimum inhibitory concentration against Escherichia coli 257; assay type: functional; method in brief: as §1
Citrobacter freundii = test: The compound was tested in vitro for minimum inhibitory concentration against Citrobacter Freundii BS-16; assay type: functional; method in brief: as §1
Enterococcus faecalis = test: The compound was tested in vitro for minimum inhibitory concentration against Enterococcus faecalis ATCC 29212; assay type: functional; method in brief: as §1
Micrococcus luteus = test: The compound was tested in vitro for minimum inhibitory concentration against Micrococcus luteus ATCC 9341; assay type: functional; method in brief: as §1
Streptococcus pyogenes = test: The compound was tested in vitro for minimum inhibitory concentration against Streptococcus pyogenes; assay type: functional
Method in brief: (§4)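 Streptococci tested by agar dilution on brain heart infusion agar with 20 units/mL bovine liver catalase. Final drug range 128 to 0.0156 μg/mL by 2-fold steps, extended to 0.000977 μg/mL when required. Inoculum about 3×10^4 CFU/spot from overnight broth diluted 100-fold. MIC after overnight incubation at 36 °C.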

Serratia marcescens = test: The compound was tested in vitro for minimum inhibitory concentration against Serratia marcescens 1071; assay type: functional; method in brief: as §1
Streptococcus pneumoniae = test: The compound was tested in vitro for minimum inhibitory concentration against Streptococcus pneumoniae 6301; assay type: functional; method in brief: as §4
Pseudomonas aeruginosa [7] = test: The compound was tested in vitro for minimum inhibitory concentration against Pseudomonas aeruginosa 8780; assay type: functional; method in brief: as §1
Klebsiella pneumoniae = test: The compound was tested in vitro for minimum inhibitory concentration against Klebsiella pneumoniae A; assay type: functional; method in brief: as §1
Escherichia coli [8] = test: The compound was evaluated for the inhibition of [14C]- Pen G binding to Escherichia coli UB1005 penicillin-binding protein 3 60 kDa.; method in brief: as §2
Enterobacter cloacae = test: The compound was tested in vitro for minimum inhibitory concentration against Enterobacter cloacae P99; assay type: functional
Escherichia coli [9] = test: Inhibitory activity on replicative DNA biosynthesis in Escherichia coli H560 (permeabilised cells); assay type: functional, organism-based
Method in brief: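 E. coli H560 cells permeabilized with toluene. ATP-dependent incorporation of [3H]thymidine into trichloroacetic acid-insoluble material was measured. IC50 taken as the concentration giving 50% inhibition.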

Proteus vulgaris = test: The compound was tested in vitro for minimum inhibitory concentration against Proteus vulgaris 1028 BC; assay type: functional; method in brief: as §3
Escherichia coli [10] = test: The compound was evaluated for the inhibition of [14C]- Pen G binding to Escherichia coli UB1005 penicillin-binding protein 1b 90 kDa.; method in brief: as §2
Staphylococcus aureus [11] = test: The compound was tested in vitro for minimum inhibitory concentration against Staphylococcus aureus 67-0; assay type: functional; method in brief: as §1
Staphylococcus aureus [12] = test: The compound was tested in vitro for minimum inhibitory concentration against Staphylococcus aureus 753; assay type: functional; method in brief: as §1
Escherichia coli [13] = test: The compound was tested in vitro for minimum inhibitory concentration against Escherichia coli TEM-1; assay type: functional; method in brief: as §1
Escherichia coli [14] = test: The compound was evaluated for the inhibition of [14C]- Pen G binding to Escherichia coli UB1005 penicillin-binding protein 2 66 kDa.; method in brief: as §2
Staphylococcus aureus [15] = test: The compound was tested in vitro for minimum inhibitory concentration against Staphylococcus aureus smith; assay type: functional; method in brief: as §1
Escherichia coli [16] = test: Minimum inhibitory concentration for inhibition of [14C]- Pen G binding to Escherichia coli UB1005; assay type: functional; method in brief: as §2

Row | MIC (Escherichia coli [1]) [µg/mL] | Inhibitory concentration (Escherichia coli [2]) [µg/mL] | MIC (Escherichia coli [3]) [µg/mL] | MIC (Proteus mirabilis) [µg/mL] | MIC (Escherichia coli [4]) [µg/mL] | MIC (Pseudomonas aeruginosa [5]) [µg/mL] | MIC (Escherichia coli [6]) [µg/mL] | MIC (Enterococcus faecalis) [µg/mL] | MIC (Micrococcus luteus) [µg/mL] | MIC (Streptococcus pyogenes) [µg/mL] | MIC (Serratia marcescens) [µg/mL] | MIC (Streptococcus pneumoniae) [µg/mL] | MIC (Pseudomonas aeruginosa [7]) [µg/mL] | MIC (Klebsiella pneumoniae) [µg/mL] | Inhibitory concentration (Escherichia coli [8]) [µg/mL] | MIC (Enterobacter cloacae) [µg/mL] | IC50 (Escherichia coli [9]) [µg/mL] | MIC (Proteus vulgaris) [µg/mL] | Inhibitory concentration (Escherichia coli [10]) [µg/mL] | MIC (Staphylococcus aureus [11]) [µg/mL] | SMILES | other results
1 | 0.031 (≈ 0.038 µM) | 100 | 1 (≈ 1.23 µM) | 0.125 (≈ 0.153 µM) | 0.03 (≈ 0.0368 µM) | 1 (≈ 1.23 µM) | 0.031 (≈ 0.038 µM) | 1 (≈ 1.23 µM) | 0.5 (≈ 0.614 µM) | 0.063 (≈ 0.0773 µM) | 0.25 (≈ 0.307 µM) | 0.125 (≈ 0.153 µM) | 1 (≈ 1.23 µM) | 0.125 (≈ 0.153 µM) | < 0.1 | 0.063 (≈ 0.0773 µM) | 1.7 (≈ 2.09 µM) | 0.125 (≈ 0.153 µM) | 10 | 4 (≈ 4.91 µM) | Nc1nc(/C(=N/OCC(=O)O)C(=O)N[C@@H]2C(=O)N3C(C(=O)O)=C(COC(=O)N4CCN(c5cc6c(cc5F)c(=O)c(C(=O)O)cn6C5CC5)CC4)CS[C@H]23)cs1 | MIC (Citrobacter freundii): 0.125 µg/mL (≈ 0.153 µM); MIC (Staphylococcus aureus [12]): 4 µg/mL (≈ 4.91 µM); MIC (Escherichia coli [13]): 0.063 µg/mL (≈ 0.0773 µM); Inhibitory concentration (Escherichia coli [14]): > 100 µg/mL; MIC (Staphylococcus aureus [15]): 0.5 µg/mL (≈ 0.614 µM); MIC (Escherichia coli [16]): 1 µg/mL (≈ 1.23 µM)
2 | 0.063 (≈ 0.0747 µM) | 100 | 1 (≈ 1.19 µM) | 0.25 (≈ 0.297 µM) | 0.06 (≈ 0.0712 µM) | 1 (≈ 1.19 µM) | 0.063 (≈ 0.0747 µM) | 1 (≈ 1.19 µM) | 1 (≈ 1.19 µM) | 0.25 (≈ 0.297 µM) | 0.5 (≈ 0.593 µM) | 0.25 (≈ 0.297 µM) | 1 (≈ 1.19 µM) | 0.25 (≈ 0.297 µM) | < 0.1 | 0.63 (≈ 0.747 µM) | 2 (≈ 2.37 µM) | 0.125 (≈ 0.148 µM) | 10 | 4 (≈ 4.75 µM) | CC(C)(O/N=C(\C(=O)N[C@@H]1C(=O)N2C(C(=O)O)=C(COC(=O)N3CCN(c4cc5c(cc4F)c(=O)c(C(=O)O)cn5C4CC4)CC3)CS[C@H]12)c1csc(N)n1)C(=O)O | MIC (Citrobacter freundii): 0.125 µg/mL (≈ 0.148 µM); MIC (Staphylococcus aureus [12]): 4 µg/mL (≈ 4.75 µM); MIC (Escherichia coli [13]): 0.063 µg/mL (≈ 0.0747 µM); Inhibitory concentration (Escherichia coli [14]): > 100 µg/mL; MIC (Staphylococcus aureus [15]): 1 µg/mL (≈ 1.19 µM); MIC (Escherichia coli [16]): 1 µg/mL (≈ 1.19 µM)
3 | 0.063 (≈ 0.102 µM) | > 100 | 2 (≈ 3.25 µM) | 1 (≈ 1.62 µM) | 0.06 (≈ 0.0975 µM) | 1 (≈ 1.62 µM) | 0.063 (≈ 0.102 µM) | 4 (≈ 6.5 µM) | 0.5 (≈ 0.812 µM) | 0.125 (≈ 0.203 µM) | 0.125 (≈ 0.203 µM) | 0.063 (≈ 0.102 µM) | 2 (≈ 3.25 µM) | 0.25 (≈ 0.406 µM) | 100 | 0.031 (≈ 0.0504 µM) | 0.5 (≈ 0.812 µM) | 0.063 (≈ 0.102 µM) | > 100 | 4 (≈ 6.5 µM) | O=CN[C@@H]1C(=O)N2C(C(=O)O)=C(COC(=O)N3CCN(c4cc5c(cc4F)c(=O)c(C(=O)O)cn5C4CC4)CC3)CS[C@H]12 | MIC (Staphylococcus aureus [12]): 1 µg/mL (≈ 1.62 µM); MIC (Escherichia coli [13]): 0.063 µg/mL (≈ 0.102 µM); Inhibitory concentration (Escherichia coli [14]): > 100 µg/mL; MIC (Staphylococcus aureus [15]): 0.5 µg/mL (≈ 0.812 µM); MIC (Escherichia coli [16]): 2 µg/mL (≈ 3.25 µM)
4 | 0.063 (≈ 0.0709 µM) | 10 | 1 (≈ 1.13 µM) | 1 (≈ 1.13 µM) | 0.06 (≈ 0.0675 µM) | 1 (≈ 1.13 µM) | 0.063 (≈ 0.0709 µM) | 4 (≈ 4.5 µM) | 0.125 (≈ 0.141 µM) | 0.063 (≈ 0.0709 µM) | 0.125 (≈ 0.141 µM) | 0.031 (≈ 0.0349 µM) | 2 (≈ 2.25 µM) | 0.125 (≈ 0.141 µM) | 0.5 | 0.031 (≈ 0.0349 µM) | 9 (≈ 10.1 µM) | 0.063 (≈ 0.0709 µM) | 10 | 4 (≈ 4.5 µM) | CCN1CCN(C(=O)NC(C(=O)N[C@@H]2C(=O)N3C(C(=O)O)=C(COC(=O)N4CCN(c5cc6c(cc5F)c(=O)c(C(=O)O)cn6C5CC5)CC4)CS[C@H]23)c2ccccc2)C(=O)C1=O (some centres undefined) | MIC (Citrobacter freundii): 0.063 µg/mL (≈ 0.0709 µM); MIC (Staphylococcus aureus [12]): 1 µg/mL (≈ 1.13 µM); MIC (Escherichia coli [13]): 0.063 µg/mL (≈ 0.0709 µM); Inhibitory concentration (Escherichia coli [14]): > 100 µg/mL; MIC (Staphylococcus aureus [15]): 0.5 µg/mL (≈ 0.563 µM); MIC (Escherichia coli [16]): 1 µg/mL (≈ 1.13 µM)
5 | 0.063 (≈ 0.0962 µM) | > 100 | 1 (≈ 1.53 µM) | 0.5 (≈ 0.764 µM) | 0.06 (≈ 0.0917 µM) | 0.5 (≈ 0.764 µM) | 0.063 (≈ 0.0962 µM) | 4 (≈ 6.11 µM) | 0.125 (≈ 0.191 µM) | 0.031 (≈ 0.0474 µM) | 0.125 (≈ 0.191 µM) | 0.031 (≈ 0.0474 µM) | 1 (≈ 1.53 µM) | 0.125 (≈ 0.191 µM) | 100 | < 0.016 | 1 (≈ 1.53 µM) | 0.031 (≈ 0.0474 µM) | > 100 | 2 (≈ 3.06 µM) | N#CCC(=O)N[C@@H]1C(=O)N2C(C(=O)O)=C(COC(=O)N3CCN(c4cc5c(cc4F)c(=O)c(C(=O)O)cn5C4CC4)CC3)CS[C@H]12 | MIC (Citrobacter freundii): 0.063 µg/mL (≈ 0.0962 µM); MIC (Staphylococcus aureus [12]): 1 µg/mL (≈ 1.53 µM); MIC (Escherichia coli [13]): 0.063 µg/mL (≈ 0.0962 µM); Inhibitory concentration (Escherichia coli [14]): > 100 µg/mL; MIC (Staphylococcus aureus [15]): 0.25 µg/mL (≈ 0.382 µM); MIC (Escherichia coli [16]): 1 µg/mL (≈ 1.53 µM)
